In assay [1] the test system is P. falciparum NF54 synchronized asexual parasites. Description: Stage-specificity during the asexual cell cycle. Format: cell-based, Plasmodium falciparum. As to conditions: 6 h; data not shown. Summed up: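 NF54 synchronized to 0–3 hpi by gelatin flotation, then 5% D-sorbitol 3 h later. Plated at 2% hematocrit, 0.5% starting parasitemia. 6 h exposure at 1×, 3× or 10× IC50 starting at 0, 6, 12, 18, 24, 30, 36 or 42 hpi, then cells washed in RPMI and recultured. Giemsa-smear parasitemia at 72 h post-synchronization; survival relative to DMSO. Three independent experiments, one well each; unpaired t test versus DMSO.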

In another assay the test system is P. falciparum NF54. In kind it is cell-based. As to conditions: Plasmodium falciparum, NF54, read-out: IC50 P. falciparum proliferation. Summed up:
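Asynchronous asexual P. falciparum NF54 cultures grown by a standard protocol. Proliferation IC50 determined with DHA as positive and DMSO as negative control. Values are mean IC50 ± SD of at least two independent experiments run in triplicate.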

Turning to `Clc1ccc2c(N3CCN(CCCN4CCN(c5ccnc6cc(Cl)ccc56)CC4)CC3)ccnc2c1` [piperaquine], the “activity on the ring stages” value in assay [1] is on record as “not active”.
Turning to `C[C@H]1[C@@H](O)O[C@@H]2O[C@@]3(C)CC[C@H]4[C@H](C)CC[C@@H]1[C@@]24OO3` [dihydroartemisinin (DHA), dihydroartemisinin], in the assay with P. falciparum NF54, the IC50 worked out at 5 ± 1 nM.

Values taken from paper PMC6978834 (ACS Central Science, 2019).
